The nature of data set [1]: Solubility of the compound in PBS buffer at pH 7.4 by HPLC analysis. In kind it is physicochemical. An outline of the steps: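 20 mM DMSO stocks diluted 1:100 into 0.01 M PBS pH 7.4 in duplicate wells of a solubility filter plate, shaken 90 min at 300 rpm. Seven-point calibration standards from 1 to 200 μM.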
The subject of data set [2] is Rattus norvegicus. Briefly: Antiinflammatory activity in rat assessed as reduction of carrageenan-induced paw pressure at 40 mg/kg, po after 15 mins post carrageenan-challenge. The class given is functional. Also noted: scale not given: the % may be the effect or the level left. An outline of the steps:
(§1)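 Rats (Sprague-Dawley or Wistar, 150-200 g) received intraplantar carrageenan 4 h before testing, then oral compound or CMC vehicle. Paw-pressure threshold read before treatment and at 15, 30, 45 and 60 min after treatment, compared with saline and carrageenan controls.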

The subject of data set [3] is Mus musculus. The experiment in a line: Analgesic activity in Swiss albino mouse assessed as reduction of acetic acid-induced writhing at 84 nmol/kg, po after 5 mins. In kind it is functional. Details: scale not given: the % may be the effect or the level left. An outline of the steps:
(§2)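 Male Swiss albino mice (23-25 g), standard diet and water ad libitum, 23 ± 1 °C, 12 h light/dark cycle. Test compound given orally; 0.6% acetic acid (10 mL/kg) injected ip. Stretching movements counted for 10 min, beginning 5 min after administration.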

For data set [4], the system named is Mus musculus. The experiment in a line: Analgesic activity in Swiss albino mouse assessed as reduction of acetic acid-induced writhing at 81.6 nmol/kg, po after 5 mins. The class given is functional. Also noted: scale not given: the % may be the effect or the level left. An outline of the steps: as §2
On the technique in general: Writhing tests count abdominal constrictions after an irritant is injected.

Data set [5] in a line: Solubility of the compound in simulated gastric fluid without pepsin at pH 1.5 by HPLC analysis. The class given is physicochemical. In short, it runs like this:
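Compound from 20 mM DMSO stock diluted 1:100 into 0.05 M simulated gastric fluid without pepsin (pH 1.5 with HCl), duplicate wells on a solubility filter plate, shaken 90 min at 300 rpm. Seven-point calibration standards from 1 to 200 μM.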

The test system of data set [6] is Rattus norvegicus. Briefly: Antiinflammatory activity in rat assessed as reduction of carrageenan-induced paw pressure at 40 mg/kg, po after 30 mins post carrageenan-challenge. In kind it is functional. Also noted: scale not given: the % may be the effect or the level left. In short, it runs like this: as §1
In general terms: Carrageenan injected into the paw causes an acute inflammation.

Data set [7] has as its system Rattus norvegicus. The experiment in a line: Antiinflammatory activity in rat assessed as reduction of carrageenan-induced paw pressure at 40 mg/kg, po after 45 mins post carrageenan-challenge. In kind it is functional. Also noted: scale not given: the % may be the effect or the level left. An outline of the steps: as §1
The test system of data set [8] is Mus musculus. Briefly: Analgesic activity in Swiss albino mouse assessed as reduction of acetic acid-induced writhing at 40.8 nmol/kg, po after 5 mins. In kind it is functional. Also noted: scale not given: the % may be the effect or the level left. In short, it runs like this: as §2
Data set [9] concerns Rattus norvegicus. Briefly: Antiinflammatory activity in rat assessed as reduction of carrageenan-induced oedema in right hind paw at 40 mg/kg, po after 4 hrs post carrageenan-challenge. The class given is functional. Also noted: scale not given: the % may be the effect or the level left. An outline of the steps:
(§3)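 Sprague-Dawley or Wistar rats (150-200 g). Carrageenan injected intraplantar; oral treatment with test compound or CMC vehicle. Right hind paw volume measured 4 h after carrageenan and compared with saline- and carrageenan-treated controls.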

The test system of data set [10] is Rattus norvegicus. The experiment in a line: Antiinflammatory activity in rat assessed as reduction of carrageenan-induced paw pressure at 40 mg/kg, po after 60 mins post carrageenan-challenge. The class given is functional. Details: scale not given: the % may be the effect or the level left. In short, it runs like this:
as §1

The subject of data set [11] is Rattus norvegicus. The experiment in a line: Antiinflammatory activity in rat assessed as reduction of carrageenan-induced paw pressure at 20 mg/kg, po after 15 mins post carrageenan-challenge. In kind it is functional. Also noted: scale not given: the % may be the effect or the level left. In short, it runs like this:
as §1

Data set [12] has as its system Rattus norvegicus. Briefly: Antiinflammatory activity in rat assessed as reduction of carrageenan-induced paw pressure at 20 mg/kg, po after 60 mins post carrageenan-challenge. Also noted: scale not given: the % may be the effect or the level left. In kind it is functional. An outline of the steps: as §1
In data set [13] the test system is Rattus norvegicus. Briefly: Antiinflammatory activity in rat assessed as reduction of carrageenan-induced oedema in right hind paw at 20 mg/kg, po after 4 hrs post carrageenan-challenge. Details: scale not given: the % may be the effect or the level left. In kind it is functional. In short, it runs like this:
as §3

In data set [14] the test system is Rattus norvegicus. The experiment in a line: Antiinflammatory activity in rat assessed as reduction of carrageenan-induced paw pressure at 20 mg/kg, po after 45 mins post carrageenan-challenge. The class given is functional. Details: scale not given: the % may be the effect or the level left. An outline of the steps:
as §1

The next data set deals with Liver. The experiment in a line: Induction of nitrite/nitrate production in Wistar rat liver homogenates at 1 mM. In kind it is functional, tissue-based. The note with it: TDE = time-dependent effect. In short, it runs like this:
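Liver from male Wistar rats (250–350 g), perfused with cold buffer (pH 7.4), homogenized 1:5 w/v. Homogenate in K2HPO4/EDTA buffer pH 7.4 with 1 mM glutathione, NADH and NADPH at 37 °C; compound added from DMSO at 1 mM final. Aliquots at 5-120 min into H2SO4/KI; quantified against sodium nitrite calibration.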

Data set [15] concerns Mus musculus. The experiment in a line: Analgesic activity in Swiss albino mouse assessed as reduction of acetic acid-induced writhing at 42 nmol/kg, po after 5 mins. The class given is functional. Details: scale not given: the % may be the effect or the level left. In short, it runs like this: as §2
Data set [16] relates to Mus musculus. The experiment in a line: Analgesic activity in Swiss albino mouse assessed as reduction of acetic acid-induced writhing at 21 nmol/kg, po after 5 mins. Details: scale not given: the % may be the effect or the level left. The class given is functional. In short, it runs like this:
as §2

Data set [17] concerns Rattus norvegicus. Briefly: Antiinflammatory activity in rat assessed as reduction of carrageenan-induced paw pressure at 20 mg/kg, po after 30 mins post carrageenan-challenge. In kind it is functional. Also noted: scale not given: the % may be the effect or the level left. In short, it runs like this: as §1

Values after ≈ are worked out from the molar mass of the structure shown. A value given as a limit tells only on which side of the number the result lay.

Regarding `Cc1c(CC(=O)OCCCO[N+](=O)[O-])cc(-c2ccc(S(C)(=O)=O)cc2)n1-c1cccc(F)c1`, the solubility in [1] was 1.1 µM (≈ 0.54 µg/mL); in [5], under 1 µM. The Activity worked out at 40% in the data set on Rattus norvegicus [2]; 71.2% in the data set with Mus musculus [3]; 26.4% in the data set on Mus musculus [4]; 41% in the data set on Rattus norvegicus [6]; 40% in the data set with Rattus norvegicus [7]; 23.3% in the data set on Mus musculus [8]. Also, the Activity with Rattus norvegicus [9] amounted to 35%; in the data set with Rattus norvegicus [10], 17%.
For the compound `Cc1c(CC(=O)OCCO[N+](=O)[O-])cc(-c2ccc(S(C)(=O)=O)cc2)n1-c1cccc(F)c1`, the solubility in [1] was 1.6 µM (≈ 0.762 µg/mL); in data set [5], under 1 µM. The Activity in the data set on Rattus norvegicus [2] is 50%; with Rattus norvegicus [11], 18%; with Rattus norvegicus [12] it was 10%; in the data set with Rattus norvegicus [13] it was 17%; in the data set with Rattus norvegicus [14], 29%; in the data set with Liver, “tde”. Further, the Activity in the data set on Mus musculus [15] was 48.8%; in the data set on Rattus norvegicus [6], 80%; with Mus musculus [16], 30.8%; in the data set with Rattus norvegicus [7], 60%; in the data set on Rattus norvegicus [17], 35%; with Rattus norvegicus [9] it was 40%. In addition, the Activity with Rattus norvegicus [10] was 23%.

By solubility is commonly meant the concentration that dissolves in the medium under given conditions.

The values above are taken from ChEMBL document CHEMBL2151030, “Improving the solubility of a new class of antiinflammatory pharmacodynamic hybrids, that release nitric oxide and inhibit cycloxygenase-2 isoenzyme” (Eur J Med Chem, 2012).
